Results as given in EPA's CvTdb concentration-time database.

How the values were obtained:
rat = assay: concentration in blood after dosing; settings: dosed: methylene chloride, male
human [1] = assay: concentration in blood after dosing; negative times count back from the end of exposure; settings: inhalation
Method in brief: (§1)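 A PubMed search, classifier screening and manual review identified published in vivo toxicokinetic studies, which together with two structured collections supplied concentration-versus-time and amount-versus-time points. Points were mostly digitised from plot screenshots with WebPlotDigitizer, otherwise copied from tables. Dose, route, subject details and medium were hand-curated from each paper, and sampling and analytical methods are those of the sources, often unreported.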

frog = assay: concentration in embryo medium after dosing; settings: dosed: musk moskene, 400 ug/L embryo medium, dermal, duration: 10 days, xenopus laevis
Method in brief: as §1

human [2] = assay: concentration in urine after dosing; settings: dosed: benzene, 30 mg/m^3, inhalation, duration: 4 hr, male
Method in brief: as §1

human [3] = assay: concentration in urine after dosing; settings: dosed: benzene, 30 mg/m^3, inhalation, duration: 4 hr, male; remark: listed apart in the source
Method in brief: as §1

human [4] = assay: concentration in urine after dosing; negative times count back from the end of exposure; settings: dosed: benzene, 30 mg/m^3, inhalation, duration: 4 hr, male
Method in brief: as §1

ClCCl [methylene chloride]
Settings | concentration in blood [µg/mL]
human [1], 1.928 h, dosed: methylene chloride, 350 ppm, duration: 6 hr | 0.899
human [1], 2.051 h, dosed: methylene chloride, 100 ppm, duration: 6 hr | 0.155
human [1], 5.959 h, dosed: methylene chloride, 100 ppm, duration: 6 hr | 0.0624
human [1], 6.02 h, dosed: methylene chloride, 350 ppm, duration: 6 hr | 0.342
human [1], 16.03 h, dosed: methylene chloride, 100 ppm, duration: 6 hr | 0.012
human [1], 16.07 h, dosed: methylene chloride, 350 ppm, duration: 6 hr | 0.0774
human [1], 23.99 h, dosed: methylene chloride, 350 ppm, duration: 6 hr | 0.036
human [1], 276 s, dosed: methylene chloride, 350 ppm, duration: 6 hr | 5.76
rat, 0.1027 h, 125 mg/kg, oral, Wistar | 114
rat, 0.1096 h, 125 mg/kg, oral, Wistar | 35.7
rat, 0.1406 h, 125 mg/kg, oral, Wistar | 101
rat, 0.1438 h, 125 mg/kg, oral, Wistar | 37.3
rat, 0.1715 h, 125 mg/kg, oral, Wistar | 96.2
rat, 0.1781 h, 125 mg/kg, oral, Wistar | 38.7
rat, 0.2228 h, 125 mg/kg, oral, Wistar | 93.9
rat, 0.2329 h, 125 mg/kg, oral, Wistar | 39.9
rat, 0.2708 h, 125 mg/kg, oral, Wistar | 88.1
rat, 0.2808 h, 125 mg/kg, oral, Wistar | 41
rat, 0.3223 h, 125 mg/kg, oral, Wistar | 79.6
rat, 0.3356 h, 125 mg/kg, oral, Wistar | 39.8
rat, 0.3704 h, 125 mg/kg, oral, Wistar | 71.1
rat, 0.3836 h, 125 mg/kg, oral, Wistar | 38.3
rat, 0.4252 h, 125 mg/kg, oral, Wistar | 65.4
rat, 0.4315 h, 125 mg/kg, oral, Wistar | 34.6
rat, 0.5041 h, 125 mg/kg, oral, Wistar | 57.1
rat, 0.5205 h, 125 mg/kg, oral, Wistar | 36.1
rat, 0.7539 h, 125 mg/kg, oral, Wistar | 41.6
rat, 0.7671 h, 125 mg/kg, oral, Wistar | 27.6
rat, 1.007 h, 125 mg/kg, oral, Wistar | 31.4
rat, 1.014 h, 125 mg/kg, oral, Wistar | 24
rat, 1.5 h, 125 mg/kg, oral, Wistar | 16.9
rat, 1.514 h, 125 mg/kg, oral, Wistar | 14.9
rat, 2.002 h, 125 mg/kg, oral, Wistar | 8.75
rat, 2.014 h, 125 mg/kg, oral, Wistar | 9.35
rat, 2.498 h, 125 mg/kg, oral, Wistar | 3.47
rat, 2.514 h, 125 mg/kg, oral, Wistar | 11.3
rat, 3.014 h, 125 mg/kg, oral, Wistar | 9.84
rat, 3.507 h, 125 mg/kg, oral, Wistar | 6.9
rat, 4.007 h, 125 mg/kg, oral, Wistar | 5.98
rat, 4.507 h, 125 mg/kg, oral, Wistar | 4.86
rat, 5 h, 125 mg/kg, oral, Wistar | 1.82
rat, 129 s, 125 mg/kg, oral, Wistar | 59.8
rat, 173 s, 125 mg/kg, oral, Wistar | 15.7
rat, 247 s, 125 mg/kg, oral, Wistar | 29.8
rat, 248 s, 125 mg/kg, oral, Wistar | 101

Settings | concentration in blood [µg/mL]
human [1], -2.858 h, dosed: methylene chloride, 350 ppm, duration: 6 hr, during exposure | 5.83
human [1], -2.95 h, dosed: methylene chloride, 100 ppm, duration: 6 hr, during exposure | 1.09
human [1], -58 s, dosed: methylene chloride, 100 ppm, duration: 6 hr, during exposure | 1.02
rat, 0.5086 h, 100000 ppm, dermal, duration: 4 hr, Fischer-344 | 57.3
rat, 0.5196 h, 60000 ppm, dermal, duration: 4 hr, Fischer-344 | 29.8
rat, 0.5257 h, 30000 ppm, dermal, duration: 4 hr, Fischer-344 | 11.3
rat, 1.007 h, 100000 ppm, dermal, duration: 4 hr, Fischer-344 | 67.3
rat, 1.008 h, 60000 ppm, dermal, duration: 4 hr, Fischer-344 | 45.9
rat, 1.013 h, 30000 ppm, dermal, duration: 4 hr, Fischer-344 | 21.1
rat, 1.988 h, 100000 ppm, dermal, duration: 4 hr, Fischer-344 | 79.8
rat, 1.99 h, 60000 ppm, dermal, duration: 4 hr, Fischer-344 | 43.4
rat, 1.996 h, 30000 ppm, dermal, duration: 4 hr, Fischer-344 | 30
rat, 2.977 h, 100000 ppm, dermal, duration: 4 hr, Fischer-344 | 97.7
rat, 2.987 h, 60000 ppm, dermal, duration: 4 hr, Fischer-344 | 44.7
rat, 2.989 h, 30000 ppm, dermal, duration: 4 hr, Fischer-344 | 29.8
rat, 3.973 h, 100000 ppm, dermal, duration: 4 hr, Fischer-344 | 98.1
rat, 3.974 h, 60000 ppm, dermal, duration: 4 hr, Fischer-344 | 52.2
rat, 3.978 h, 30000 ppm, dermal, duration: 4 hr, Fischer-344 | 23.6

Cc1c([N+](=O)[O-])cc2c(c1[N+](=O)[O-])C(C)(C)CC2(C)C [musk moskene]
frog
Settings | concentration in embryo medium [µg/mL]
0.1638 h | 0.353
0.2136 h | 0.293
0.2621 h | 0.67
95.89 h | 0.0465
168.63 h | 0.226
240 h | 0.175
240.21 h | 0.29
240.24 h | 0.222

Oc1ccccc1 [phenol]
Settings | concentration in urine [µM]
human [2], 0 h | 72.9
human [2], 2 h | 113
human [2], 4 h | 226
human [2], 6 h | 207
human [2], 8 h | 143
human [2], 10 h | 180
human [2], 12.06 h | 144
human [2], 14 h | 87.1
human [2], 20.36 h | 70.2
human [2], 24.06 h | 112
human [2], 27.03 h | 80.5
human [2], 32 h | 82.7
human [2], 38.06 h | 73.4
human [2], 42.55 h | 45.5
human [2], 47.58 h | 65.6
human [2], 52.48 h | 50.5
human [3], 0 h | 61.4
human [3], 2 h | 82.2
human [3], 4 h | 186
human [3], 5.939 h | 193
human [3], 8 h | 143
human [3], 10 h | 129
human [3], 12.06 h | 109
human [3], 14.36 h | 102
human [3], 15.52 h | 80.2
human [3], 23.33 h | 176
human [3], 26.24 h | 68.4
human [3], 37.03 h | 45.6
human [3], 38.55 h | 45
human [3], 46.55 h | 87.7
human [3], 47.52 h | 141
human [3], 52 h | 95.1
human [4], 0 h | 314
human [4], 1.939 h | 244
human [4], 4 h | 187
human [4], 6.061 h | 200
human [4], 8 h | 99.3
human [4], 10.06 h | 114
human [4], 18 h | 121
human [4], 24.55 h | 51
human [4], 30 h | 39.3
human [4], 34.12 h | 38
human [4], 42.3 h | 38.5
human [4], 50.48 h | 52.2

human [4], during exposure
Settings | concentration in urine [µM]
-4 h | 23.7
-2.061 h | 124

CC(C)(C)O [tert-butanol]
human [1], dosed: methyl tert-butyl ether, 25 ppm, duration: 4 hr, male
Settings | concentration in blood [µM]
0.1966 h | 14.8
0.4673 h | 15.1
0.8191 h | 15.4
2.091 h | 14.8
6.879 h | 11.6
20.02 h | 4.27

human [1], dosed: methyl tert-butyl ether, 25 ppm, duration: 4 hr, male, during exposure
Settings | concentration in blood [µM]
-3.999 h | 0.0102
-3.435 h | 3.36
-2.296 h | 6.17
-1.076 h | 10.4
-0.2367 h | 13.1
